Measured values as given in ChEMBL document CHEMBL2424614, “A novel p-terphenyl derivative inducing cell-cycle arrest and apoptosis in MDA-MB-435 cells through topoisomerase inhibition” (Eur J Med Chem, 2013).
Active and inactive are the calls of the source. No cut-off for these calls is given here.

Legend:
MDA-MB-435 [1] = assay: Cell cycle arrest in human MDA-MB-435 cells assessed as accumulation at G2/M phase at 1 uM after 24 hrs by propidium iodide staining-based flow cytometry (reference value: 14.05%); assay type: functional
MDA-MB-435 [2] = assay: Cell cycle arrest in human MDA-MB-435 cells assessed as accumulation at G1 phase at 0.5 uM after 24 hrs by propidium iodide staining-based flow cytometry (reference value: 28.06%); assay type: functional
A549 = assay: Cytotoxicity against human A549 cells assessed as growth inhibition after 72 hrs by MTT assay; assay type: functional, cell-based
Method in brief: (§1)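 MTT assay: cells treated in triplicate with a range of concentrations for 72 h at 37 °C, 5% CO2. Medium replaced, MTT (5 mg/mL) added for 4 h, then SDS/isobutanol/HCl solubiliser overnight. Absorbance read at 590 nm. Inhibition calculated against control and blank wells; IC50 is concentration giving 50% growth inhibition; three independent experiments.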

MDA-MB-435 [3] = assay: Induction of apoptosis in human MDA-MB-435 cells at 0.25 to 1 uM after 24 hrs by annexin-V FITC/propidium iodide staining-based flow cytometry in presence of N-acetylcysteine; assay type: functional, cell-based
MDA-MB-435 [4] = assay: Induction of apoptosis in human MDA-MB-435 cells assessed as morphological changes at 0.25 to 1 uM by DAPI staining-based fluorescence microscopy; assay type: functional, cell-based
Method in brief: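 Treated MDA-MB-435 cells washed in ice-cold PBS, fixed 20 min in 4% paraformaldehyde, stained 30 min at 37 °C with DAPI (50 µg/mL) containing 100 µg/mL RNase A. After PBS washes, examined by fluorescence microscopy (excitation 340 nm, emission 488 nm).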

MDA-MB-435 [5] = assay: Induction of apoptosis in human MDA-MB-435 cells assessed as early apoptotic cells at 1 uM after 24 hrs by annexin-V FITC/propidium iodide staining-based flow cytometry (reference value: 0.61 +/- 0.24%); assay type: functional
Method in brief: (§2)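 MDA-MB-435 cells treated 24 h, stained with annexin V-FITC/PI per kit instructions, analysed by flow cytometry. Quadrant statistics: lower right taken as apoptotic, upper right as necrotic or post-apoptotic necrotic. Representative of three similar experiments.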

MDA-MB-435 [6] = assay: Cell cycle arrest in human MDA-MB-435 cells at 0.25 to 1 uM after 24 hrs by propidium iodide staining-based flow cytometry in presence of N-acetylcysteine; assay type: functional
[7] = target: DNA topoisomerase 2-alpha (Homo sapiens) (UniProt P11388); assay: Inhibition of recombinant human DNA topoisomerase 2-alpha-mediated relaxation of supercoiled pBR322 DNA at 10 to 100 uM after 30 mins by Agarose gel electrophoresis
DNA topoisomerase 2-alpha (Homo sapiens), sequence (P11388 whole entry): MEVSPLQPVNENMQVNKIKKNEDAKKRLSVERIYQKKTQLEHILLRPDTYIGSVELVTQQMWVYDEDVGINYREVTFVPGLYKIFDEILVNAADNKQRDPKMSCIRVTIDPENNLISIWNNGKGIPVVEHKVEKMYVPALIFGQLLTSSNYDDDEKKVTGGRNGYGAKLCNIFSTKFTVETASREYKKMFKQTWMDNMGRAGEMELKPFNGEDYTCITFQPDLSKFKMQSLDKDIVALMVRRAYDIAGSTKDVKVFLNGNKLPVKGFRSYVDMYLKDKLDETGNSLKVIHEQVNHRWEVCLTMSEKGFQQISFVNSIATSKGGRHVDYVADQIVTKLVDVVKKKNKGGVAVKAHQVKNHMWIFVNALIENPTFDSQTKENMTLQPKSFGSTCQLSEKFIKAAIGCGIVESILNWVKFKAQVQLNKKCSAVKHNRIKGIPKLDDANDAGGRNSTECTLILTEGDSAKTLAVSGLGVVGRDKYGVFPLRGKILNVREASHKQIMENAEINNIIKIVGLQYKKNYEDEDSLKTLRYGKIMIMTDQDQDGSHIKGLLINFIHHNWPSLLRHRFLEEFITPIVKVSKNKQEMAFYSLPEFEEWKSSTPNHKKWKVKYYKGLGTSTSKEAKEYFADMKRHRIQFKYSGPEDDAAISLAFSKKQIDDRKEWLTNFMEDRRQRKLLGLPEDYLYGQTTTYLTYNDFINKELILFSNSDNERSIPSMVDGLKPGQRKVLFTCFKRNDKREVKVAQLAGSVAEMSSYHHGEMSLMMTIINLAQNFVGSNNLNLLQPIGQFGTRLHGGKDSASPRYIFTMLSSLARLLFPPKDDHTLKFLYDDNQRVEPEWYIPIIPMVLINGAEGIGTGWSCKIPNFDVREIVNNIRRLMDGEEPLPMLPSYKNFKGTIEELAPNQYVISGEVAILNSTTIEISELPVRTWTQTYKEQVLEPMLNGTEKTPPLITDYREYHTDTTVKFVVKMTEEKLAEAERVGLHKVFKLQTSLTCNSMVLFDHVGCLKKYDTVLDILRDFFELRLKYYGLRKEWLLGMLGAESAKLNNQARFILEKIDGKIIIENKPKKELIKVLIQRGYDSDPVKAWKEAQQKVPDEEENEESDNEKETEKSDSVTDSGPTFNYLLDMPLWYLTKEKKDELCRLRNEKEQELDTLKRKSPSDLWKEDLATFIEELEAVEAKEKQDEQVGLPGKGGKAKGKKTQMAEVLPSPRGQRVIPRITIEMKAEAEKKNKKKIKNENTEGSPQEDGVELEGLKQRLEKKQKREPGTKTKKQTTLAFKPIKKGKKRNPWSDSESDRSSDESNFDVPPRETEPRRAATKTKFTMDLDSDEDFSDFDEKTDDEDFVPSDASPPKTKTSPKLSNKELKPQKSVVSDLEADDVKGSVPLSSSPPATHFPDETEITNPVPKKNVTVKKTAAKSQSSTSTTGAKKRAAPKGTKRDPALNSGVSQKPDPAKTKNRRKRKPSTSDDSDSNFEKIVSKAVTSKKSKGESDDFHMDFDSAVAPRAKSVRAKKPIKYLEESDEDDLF
Method in brief: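 Relaxation assay with 0.5 µg supercoiled pBR322 and 1 unit recombinant human Topo IIα, 20 µL. Incubated 30 min at 30 °C; stopped with 7 mM EDTA. 1% agarose gel, 5 V/cm, 2 h, TAE; ethidium bromide stain, UV. DMSO stocks. At least duplicate.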

MDA-MB-435 [8] = assay: Cytotoxicity against human MDA-MB-435 cells assessed as growth inhibition after 72 hrs by MTT assay; assay type: functional, cell-based; conditions: MDA-MB-435, 72 h; method in brief: as §1
Bos taurus = organism: Bos taurus; assay: Inhibition of calf thymus DNA topoisomerase 1-mediated relaxation of supercoiled pBR322 DNA at 10 to 100 uM after 30 mins by Agarose gel electrophoresis
Method in brief: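 Relaxation assay with 0.5 µg supercoiled pBR322 and 1 unit calf thymus Topo I, 20 µL. Buffer: 10 mM Tris–HCl pH 7.9, 150 mM NaCl, 0.1% BSA, 1 mM spermidine, 5% glycerol. Incubated 37 °C for 30 min; stopped with sarcosyl stop solution. 1% agarose gel, 5 V/cm, 2 h, TAE; ethidium bromide stain (0.5 µg/mL), UV. DMSO stocks. At least duplicate.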

LNCaP = assay: Cytotoxicity against human LNCAP cells assessed as growth inhibition after 72 hrs by MTT assay; assay type: functional, cell-based; method in brief: as §1
MDA-MB-435 [9] = assay: Induction of apoptosis in human MDA-MB-435 cells assessed as late apoptotic cells at 0.5 uM after 24 hrs by annexin-V FITC/propidium iodide staining-based flow cytometry (reference value: 0.34 +/- 0.08%); assay type: functional; method in brief: as §2
MDA-MB-435 [10] = assay: Cell cycle arrest in human MDA-MB-435 cells assessed as accumulation at S phase at 1 uM after 24 hrs by propidium iodide staining-based flow cytometry (reference value: 57.11%); assay type: functional
MDA-MB-435 [11] = assay: Cell cycle arrest in human MDA-MB-435 cells assessed as accumulation at sub-G1 phase at 0.25 uM after 24 hrs by propidium iodide staining-based flow cytometry (reference value: 0.79%); assay type: functional
MDA-MB-435 [12] = assay: Induction of apoptosis in human MDA-MB-435 cells assessed as downregulation of Bcl-2 protein expression at 0.25 to 1 uM after 12 hrs by Western blotting analysis; assay type: functional, cell-based
Method in brief: (§3)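 Treated MDA-MB-435 cells lysed in ice-cold Tris-HCl pH 7.4 buffer with Triton, phosphatase and protease inhibitors. Lysates clarified, boiled in SDS loading buffer, run on 8-12% SDS-PAGE and blotted. Membranes blocked in 5% skim milk, probed with primary antibodies, then peroxidase secondaries with ECL detection. β-actin as loading control.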

MDA-MB-435 [13] = assay: Cell cycle arrest in human MDA-MB-435 cells assessed as accumulation at G2/M phase at 0.25 uM after 24 hrs by propidium iodide staining-based flow cytometry (reference value: 14.05%); assay type: functional
MDA-MB-435 [14] = assay: Induction of apoptosis in human MDA-MB-435 cells assessed as late apoptotic cells at 1 uM after 24 hrs by annexin-V FITC/propidium iodide staining-based flow cytometry (reference value: 0.34 +/- 0.08%); assay type: functional; method in brief: as §2
MDA-MB-435 [15] = assay: Induction of DNA damage in human MDA-MB-435 cells assessed as phosphorylation of ATM at Ser1981 at 0.5 uM after 12 hrs by Western blotting analysis; assay type: functional, cell-based; method in brief: as §3
MDA-MB-435 [16] = assay: Induction of apoptosis in human MDA-MB-435 cells assessed as early apoptotic cells at 2 uM after 24 hrs by annexin-V FITC/propidium iodide staining-based flow cytometry (reference value: 0.61 +/- 0.24%); assay type: functional; method in brief: as §2
MDA-MB-435 [17] = assay: Induction of apoptosis in human MDA-MB-435 cells assessed as viable cells at 0.5 uM after 24 hrs by annexin-V FITC/propidium iodide staining-based flow cytometry (reference value: 98.62 +/- 0.25%); assay type: functional; conditions: MDA-MB-435, 24 h, read-out: Activity; method in brief: as §2
MDA-MB-435 [18] = assay: Cell cycle arrest in human MDA-MB-435 cells assessed as accumulation at S phase at 0.5 uM after 24 hrs by propidium iodide staining-based flow cytometry (reference value: 57.11%); assay type: functional
MDA-MB-435 [19] = assay: Cell cycle arrest in human MDA-MB-435 cells assessed as accumulation at S phase at 0.25 uM after 24 hrs by propidium iodide staining-based flow cytometry (reference value: 57.11%); assay type: functional
MDA-MB-435 [20] = assay: Induction of apoptosis in human MDA-MB-435 cells assessed as early apoptotic cells at 0.5 uM after 24 hrs by annexin-V FITC/propidium iodide staining-based flow cytometry (reference value: 0.61 +/- 0.24%); assay type: functional; method in brief: as §2
MDA-MB-435 [21] = assay: Cell cycle arrest in human MDA-MB-435 cells assessed as accumulation at sub-G1 phase at 1 uM after 24 hrs by propidium iodide staining-based flow cytometry (reference value: 0.79%); assay type: functional

Question: What does the source list for `Oc1ccc(-c2ccc(-c3ccc(O)c(O)c3)cc2)cc1`?
Answer: Activity (MDA-MB-435 [1]): 54.51%; Activity (MDA-MB-435 [2]): 30.68%; growth inhibition (GI) (A549): Active; Activity (MDA-MB-435 [3]): Active; Activity (MDA-MB-435 [4]): Active; Activity (MDA-MB-435 [5]): 13.33%; Activity (MDA-MB-435 [6]): Active; inhibition [7]: Active; IC50 (MDA-MB-435 [8]): < 1000 nM; inhibition (Bos taurus): Active; growth inhibition (GI) (LNCaP): Active; Activity (MDA-MB-435 [9]): 7.79%; Activity (MDA-MB-435 [10]): 12.58%; Activity (MDA-MB-435 [11]): 1.04%; Activity (MDA-MB-435 [12]): Active; Activity (MDA-MB-435 [13]): 16.24%; Activity (MDA-MB-435 [14]): 8.64%; Activity (MDA-MB-435 [15]): inactive; Activity (MDA-MB-435 [16]): 12.87%; viability at 0.5 µM (MDA-MB-435 [17]): 81.6%; Activity (MDA-MB-435 [18]): 26.38%; Activity (MDA-MB-435 [19]): 47.81%; Activity (MDA-MB-435 [20]): 8.01%; Activity (MDA-MB-435 [21]): 10.5%
